# Measurements reported in ChEMBL document CHEMBL1208664, “Structure-activity relationship studies of acridones as potential antipsoriatic agents. 1. Synthesis and antiproliferative activity of simple N-unsubstituted 10H-acridin-9-ones against human keratinocyte growth” (Eur J Med Chem, 2010).
# Tests used:
# HaCaT [1] = test: Antiproliferative activity against human HaCaT cells after 48 hrs by phase contrast microscopy; type: functional, cell-based
# Procedure, shortened: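 HaCaT keratinocytes were treated for 48 h, then dispersed cells were counted under phase-contrast microscopy. Inhibition = (1 − test/control) × 100, with test mean N=3 against control N=6–8. Significance was by Student's t-test.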
# [2] = system: Radical scavenging activity; test: Antioxidant activity assessed as DPPH free radical scavenging activity after 30 mins; type: functional; conditions: in the assay text read “after 20 mins” for “after 30 mins”
# Procedure, shortened: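 Test compound in EtOH was mixed with an equal volume of DPPH in EtOH. The mix was shaken 30 s, held in the dark at RT for 20 min, shaken again 30 s, and the drop in absorbance at 520 nm was read. Scavenging % = (1 − test/control absorbance) × 100, with test N=3 and control N=8. EC50 came from nonlinear regression. NDGA and α-tocopherol were positive controls.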
# HaCaT [3] = test: Antiproliferative activity against human HaCaT cells assessed as LDH release at 2 uM after 4 hrs by UV method
SMILES,EC50 [2] [µM],IC50 [2] [µM],IC50 (HaCaT [1]) [µM],Activity (HaCaT [3]) [mU/ml]
O=c1c2ccccc2[nH]c2cc(O)ccc12,,,> 50,
O=c1c2ccccc2[nH]c2cc(OCc3ccccc3)cc(O)c12,,,47.8,
O=c1c2ccccc2[nH]c2cc(OCCc3ccccc3)cc(O)c12,,,21,
O=C(c1ccccc1)c1ccc2[nH]c3ccccc3c(=O)c2c1O,> 60,,1.6,88.9
CC(=O)Oc1cccc2[nH]c3ccccc3c(=O)c12,,,21.5,
O=C(Oc1cccc2[nH]c3ccccc3c(=O)c12)c1ccccc1,> 60,,12.4,
COc1cccc2[nH]c3cccc(OC)c3c(=O)c12,,,> 50,
COc1ccc2c(=O)c3ccccc3[nH]c2c1,,,> 50,
COc1ccc2c(=O)c3c(OC)cccc3[nH]c2c1,,,> 50,
COc1ccc2[nH]c3cccc(OC)c3c(=O)c2c1,,,> 50,
O=c1c2cccc(O)c2[nH]c2cc(O)cc(O)c12,15,,8.4,69.9
O=c1c2c(O)cccc2[nH]c2cc(O)cc(O)c12,> 60,,2,69.3
COc1cc(OC)c2c(=O)c3c(OC)cccc3[nH]c2c1,,,45.3,
COc1cccc2[nH]c3cc(O)cc(O)c3c(=O)c12,,,28.3,
COc1ccc(OC)c2c(=O)c3c(OC)cccc3[nH]c12,> 60,,> 50,
Cc1cc(O)c2c(=O)c3ccccc3[nH]c2c1,,,> 50,
Cc1cc(O)cc2[nH]c3ccccc3c(=O)c12,,,27.3,
Cc1ccc2c(=O)c3c(O)cc(O)cc3[nH]c2c1,,,> 50,
Cc1cccc2c(O)c3c(O)cc(O)cc3nc12,,,> 50,
COc1cc(O)c2c(O)c3cccc(OC)c3nc2c1,,,34.3,
COc1cc(O)c2c(=O)c3ccccc3[nH]c2c1,,,46.3,
COc1cc(OC)c2c(=O)c3ccccc3[nH]c2c1,,,> 50,
COc1ccc2[nH]c3ccccc3c(=O)c2c1,,,> 50,
Cc1cccc2nc3cc(O)cc(O)c3c(O)c12,> 60,,0.8,71.5
COc1cccc2c(O)c3c(O)cc(O)cc3nc12,,,21.3,
Cc1c(C)c2c(c(C)c1O)CC[C@@](C)(CCC[C@H](C)CCC[C@H](C)CCCC(C)C)O2 [ALPHA-TOCOPHEROL],,8.2,,
O=C1c2c(O)cccc2Cc2cccc(O)c21 [ANTHRALIN],16.7,,,122.8
CC(Cc1ccc(O)c(O)c1)C(C)Cc1ccc(O)c(O)c1 (stereo not given) [NORDIHYDROGUAIARETIC ACID],,4.2,,

# Continued, in another order:
EC50 [2] [µM],IC50 [2] [µM],SMILES,IC50 (HaCaT [1]) [µM],Activity (HaCaT [3]) [mU/ml]
> 60,,COc1ccc(C(N)=O)c2[nH]c3ccccc3c(=O)c12,8.8,66.5
> 60,,COC(=O)c1ccc(O)c2c(=O)c3ccccc3[nH]c12,5.2,58.8
> 60,,COC(=O)c1ccc(OC)c2c(=O)c3ccccc3[nH]c12,10.8,63.7
> 60,,O=C(O)c1ccc(O)c2c(=O)c3ccccc3[nH]c12,49.2,
> 60,,COc1ccc(C(=O)O)c2[nH]c3ccccc3c(=O)c12,> 50,
> 60,,CC(=O)c1ccc2[nH]c3ccccc3c(=O)c2c1O,17.1,
> 60,,O=c1c2c(O)cccc2[nH]c2cccc(O)c12,39.5,
6.8,,O=c1c2ccccc2[nH]c2c(O)cccc12,> 50,
> 60,,COc1cccc2c(=O)c3ccccc3[nH]c12,> 50,
8.8,,O=c1c2ccccc2[nH]c2c(O)ccc(O)c12,10,61.2
> 60,,COc1ccc(OC)c2c(=O)c3ccccc3[nH]c12,> 50,
> 60,,COc1ccc(O)c2c(=O)c3ccccc3[nH]c12,17.5,
> 60,,O=c1c2ccc(O)cc2[nH]c2cccc(O)c12,4.5,77.7
3.9,,O=c1c2cc(O)ccc2[nH]c2cccc(O)c12,48.8,
> 60,,COc1ccc(O)c2c(=O)c3c(O)cccc3[nH]c12,> 50,
> 60,,Cc1ccc(O)c2c(=O)c3ccccc3[nH]c12,25.7,
> 60,,COc1ccc(C)c2[nH]c3ccccc3c(=O)c12,46.7,
> 60,,O=c1c2ccccc2[nH]c2c(Cl)ccc(O)c12,26.3,
> 60,,COc1ccc(Cl)c2[nH]c3ccccc3c(=O)c12,43.8,
> 60,,O=c1c2ccccc2[nH]c2c([N+](=O)[O-])ccc(O)c12,47.3,
> 60,,COc1ccc([N+](=O)[O-])c2[nH]c3ccccc3c(=O)c12,> 50,
7.6,,Nc1ccc(O)c2c(=O)c3ccccc3[nH]c12,> 50,
7.7,,COc1ccc(N)c2[nH]c3ccccc3c(=O)c12,> 50,
> 60,,N#Cc1ccc(O)c2c(=O)c3ccccc3[nH]c12,27.9,
> 60,,COc1ccc(C#N)c2[nH]c3ccccc3c(=O)c12,> 50,
> 60,,NC(=O)c1ccc(O)c2c(=O)c3ccccc3[nH]c12,4.7,68.1
2.7,,O=c1c2ccccc2[nH]c2ccc(O)cc12,> 50,
> 60,,COc1cccc2[nH]c3ccccc3c(=O)c12,> 50,
> 60,,O=c1c2ccccc2[nH]c2cc(O)cc(O)c12,19.8,
> 60,,O=c1c2ccccc2[nH]c2cccc(O)c12,> 50,
